Measurements: ChEMBL document CHEMBL1138564, “Microwave-induced synthesis and anti-microbial activities of 7,10,11,12-tetrahydrobenzo[c]acridin-8(9H)-one derivatives” (2009)
≈ marks a conversion by molar mass, not a printed value. Calls of active or inactive are those of the source. The calls are words filed in the database; no cut-off is given here.

Legend:
[1] = test system: Escherichia coli; assay: Antimicrobial activity against Escherichia coli NCIM 2065 at 1000 ug/disk after 24 hrs by disk diffusion method; type: functional; settings: NCIM 2065, 24 h, read-out: DIZ
Method in brief: (§1)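 Disc diffusion on Mueller–Hinton agar. 100 µl of bacterial suspension at 10⁸ CFU/ml is spread on the plate. Discs carry test compounds at two loadings, dissolved in DMSO; DMSO alone serves as negative control. Ofloxacin disc is the positive reference. Plates are incubated at 37 °C for 24 h, and the inhibition zone diameter is measured.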

[2] = test system: Bacillus subtilis; assay: Antimicrobial activity against Bacillus subtilis NCIM 2063 at 500 ug/disk after 24 hrs by disk diffusion method; type: functional; settings: NCIM 2063, 24 h, read-out: DIZ; method in brief: as §1
[3] = test system: Bacillus subtilis; assay: Antimicrobial activity against Bacillus subtilis NCIM 2063 at 1000 ug/disk after 24 hrs by disk diffusion method; type: functional; settings: NCIM 2063, 24 h, read-out: DIZ; method in brief: as §1
[4] = test system: Bacillus cereus; assay: Antimicrobial activity against Bacillus cereus NCIM 2155 at 500 ug/disk after 24 hrs by disk diffusion method; type: functional; method in brief: as §1
[5] = test system: Bacillus cereus; assay: Antimicrobial activity against Bacillus cereus NCIM 2155 at 1000 ug/disk after 24 hrs by disk diffusion method; type: functional; method in brief: as §1
[6] = test system: Aliivibrio fischeri; assay: Antimicrobial activity against Vibrio fischeri NCIM 2154 at 500 ug/disk after 24 hrs by disk diffusion method; type: functional; settings: NCIM 2154, 24 h, read-out: DIZ
Method in brief: (§2)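 Disc diffusion. 100 µl of bacterial suspension at 10⁸ CFU/ml was spread on Mueller–Hinton agar. Discs loaded with test compound dissolved in DMSO were placed on the lawn, with a DMSO-only disc as negative control. Plates were incubated at 37 °C for 24 h, and the inhibition zone diameter was measured.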

[7] = test system: Rhodococcus corynebacterioides; assay: Antimicrobial activity against Corynebacterium rubrum NCIM 2252 at 500 ug/disk after 24 hrs by disk diffusion method; type: functional; settings: Rhodococcoides corynebacterioides, NCIM 2252, 24 h; read-out: DIZ; method in brief: as §1
[8] = test system: Salmonella typhimurium; assay: Antimicrobial activity against Salmonella Typhimurium NCIM 2501 at 1000 ug/disk after 24 hrs by disk diffusion method; type: functional, Salmonella enterica subsp. enterica serovar Typhimurium; settings: Salmonella enterica, NCIM 2501, 24 h; read-out: DIZ; method in brief: as §2
[9] = test system: Salmonella typhimurium; assay: Antimicrobial activity against Salmonella Typhimurium NCIM 2501 at 500 ug/disk after 24 hrs by disk diffusion method; type: functional, Salmonella enterica subsp. enterica serovar Typhimurium; settings: Salmonella enterica, NCIM 2501, 24 h; read-out: DIZ; method in brief: as §2
[10] = test system: Rhodococcus corynebacterioides; assay: Antimicrobial activity against Corynebacterium rubrum NCIM 2252 at 1000 ug/disk after 24 hrs by disk diffusion method; type: functional; settings: Rhodococcoides corynebacterioides, NCIM 2252, 24 h; read-out: DIZ; method in brief: as §1
[11] = test system: Staphylococcus; assay: Antimicrobial activity against Staphylococcus albus NCIM 2178 at 500 ug/disk after 24 hrs by disk diffusion method; type: functional; settings: NCIM 2178, 24 h, read-out: DIZ; method in brief: as §2
[12] = test system: Staphylococcus; assay: Antimicrobial activity against Staphylococcus albus NCIM 2178 at 1000 ug/disk after 24 hrs by disk diffusion method; type: functional; settings: NCIM 2178, 24 h, read-out: DIZ; method in brief: as §2
[13] = test system: Proteus vulgaris; assay: Antimicrobial activity against Proteus vulgaris NCIM 2027 at 500 ug/disk after 24 hrs by disk diffusion method; type: functional; settings: NCIM 2027, 24 h, read-out: DIZ; method in brief: as §1
[14] = test system: Proteus vulgaris; assay: Antimicrobial activity against Proteus vulgaris NCIM 2027 at 1000 ug/disk after 24 hrs by disk diffusion method; type: functional; settings: NCIM 2027, 24 h, read-out: DIZ; method in brief: as §1
[15] = test system: Aspergillus flavus; assay: Antimicrobial activity against Aspergillus flavus NCIM 902 at 500 ug/disk after 72 hrs by disk diffusion method; type: functional; settings: NCIM 902, 72 h, read-out: DIZ
Method in brief: (§3)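 Disc diffusion on Sabouraud's dextrose agar. 100 µl of fungal suspension at 10⁶ CFU/ml is spread on the plate. Discs carry test compounds at two loadings in DMSO; DMSO alone is the negative control. Clotrimazole disc is the positive reference. Plates are incubated at 27 °C for 72 h, and the zone of inhibition diameter is measured.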

[16] = test system: Aspergillus flavus; assay: Antimicrobial activity against Aspergillus flavus NCIM 902 at 1000 ug/disk after 72 hrs by disk diffusion method; type: functional; settings: NCIM 902, 72 h, read-out: DIZ; method in brief: as §3
[17] = test system: Rhodotorula mucilaginosa; assay: Antimicrobial activity against Rhodotorula rubra NCIM 3174 at 500 ug/disk after 72 hrs by disk diffusion method; type: functional; settings: NCIM 3174, 72 h, read-out: DIZ
Method in brief: (§4)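 Fungal disc diffusion. 100 µl of suspension at 10⁶ CFU/ml was spread on Sabouraud's dextrose agar. Discs carrying test compound in DMSO were applied, with a DMSO-only disc as negative control. Plates were incubated at 27 °C for 72 h, and the zone of inhibition diameter was measured.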

[18] = test system: Rhodotorula mucilaginosa; assay: Antimicrobial activity against Rhodotorula rubra NCIM 3174 at 1000 ug/disk after 72 hrs by disk diffusion method; type: functional; settings: NCIM 3174, 72 h, read-out: DIZ; method in brief: as §4
[19] = test system: Aspergillus fumigatus; assay: Antimicrobial activity against Aspergillus fumigatus NCIM 902 at 500 ug/disk after 72 hrs by disk diffusion method; type: functional; method in brief: as §3
[20] = test system: Aspergillus parasiticus; assay: Antimicrobial activity against Aspergillus parasiticus NCIM 904 at 1000 ug/disk after 72 hrs by disk diffusion method; type: functional; settings: NCIM 904, 72 h, read-out: DIZ; method in brief: as §3
[21] = test system: Penicillium chrysogenum; assay: Antimicrobial activity against Penicillium chrysogenum NCIM 707 at 500 ug/disk after 72 hrs by disk diffusion method; type: functional; method in brief: as §3
[22] = test system: Lipomyces lipofer; assay: Antimicrobial activity against Lipomyces lipofer NCIM 3252 at 1000 ug/disk after 72 hrs by disk diffusion method; type: functional; method in brief: as §3
[23] = test system: Klebsiella aerogenes; assay: Antimicrobial activity against Klebsiella aerogenes NCIM 2239 at 500 ug/disk after 24 hrs by disk diffusion method; type: functional; settings: NCIM 2239, 24 h, read-out: DIZ; method in brief: as §1
[24] = test system: Pseudomonas aeruginosa; assay: Antimicrobial activity against Pseudomonas aeruginosa NCIM 2200 at 1000 ug/disk after 24 hrs by disk diffusion method; type: functional; settings: NCIM 2200, 24 h, read-out: DIZ; method in brief: as §1
[25] = test system: Pseudomonas aeruginosa; assay: Antimicrobial activity against Pseudomonas aeruginosa NCIM 2200 at 500 ug/disk after 24 hrs by disk diffusion method; type: functional; settings: NCIM 2200, 24 h, read-out: DIZ; method in brief: as §2
[26] = test system: Aspergillus flavus; assay: Antimicrobial activity against Aspergillus flavus NCIM 902 after 72 hrs by serial dilution method; type: functional; settings: NCIM 535, 72 h, in the assay text read “NCIM 535” for “NCIM 902”
Method in brief: (§5)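 MIC by broth dilution in Sabouraud's dextrose broth, only for fungi sensitive in disc diffusion. Two-fold serial dilutions of compounds are made in 1 ml broth per tube, range 3.9 to 1000. Inoculated tubes are incubated at 27 °C for 72 h.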

[27] = test system: Rhodotorula mucilaginosa; assay: Antimicrobial activity against Rhodotorula rubra NCIM 3174 after 72 hrs by serial dilution method; type: functional; settings: NCIM 3174, 72 h
Method in brief: (§6)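 MIC by broth dilution in Sabouraud's dextrose broth, run only on fungi found sensitive in the disc assay. Twofold serial dilutions were made in 1 ml broth per tube, covering 3.9 to 1000. Inoculated tubes were incubated at 27 °C for 72 h.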

[28] = test system: Aspergillus parasiticus; assay: Antimicrobial activity against Aspergillus parasiticus NCIM 904 after 72 hrs by serial dilution method; type: functional; settings: NCIM 904, 72 h; method in brief: as §5
[29] = test system: Trichoderma viride; assay: Antimicrobial activity against Trichoderma viride NCIM 1195 after 72 hrs by serial dilution method; type: functional; settings: NCIM 1195, 72 h; method in brief: as §6
[30] = test system: Trichoderma viride; assay: Antimicrobial activity against Trichoderma viride NCIM 1195 at 1000 ug/disk after 72 hrs by disk diffusion method; type: functional; settings: NCIM 1195, 72 h, read-out: DIZ; method in brief: as §4
[31] = test system: Escherichia coli; assay: Antimicrobial activity against Escherichia coli NCIM 2065 after 24 hrs by serial dilution method; type: functional; settings: NCIM 2065, 24 h
Method in brief: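 Broth dilution MIC in nutrient broth, run only for organisms found sensitive in disc diffusion. Compounds are two-fold serially diluted in 1 ml sterile broth per tube, spanning 3.9 to 1000. Inoculated tubes are incubated at 37 °C for 24 h.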

[32] = test system: Aliivibrio fischeri; assay: Antimicrobial activity against Vibrio fischeri NCIM 2154 after 24 hrs by serial dilution method; type: functional; settings: NCIM 2154, 24 h

Row | Structure (SMILES) | zone of inhibition at 1000 µg/disc [1] | zone of inhibition at 500 µg/disc [2] | zone of inhibition at 1000 µg/disc [3] | zone of inhibition at 500 µg/disc [6] | zone of inhibition at 500 µg/disc [7] | zone of inhibition at 1000 µg/disc [8] | zone of inhibition at 500 µg/disc [9] | zone of inhibition at 1000 µg/disc [10] | zone of inhibition at 500 µg/disc [11] | zone of inhibition at 1000 µg/disc [12] | zone of inhibition at 500 µg/disc [13] | zone of inhibition at 1000 µg/disc [14] | zone of inhibition at 500 µg/disc [15] | zone of inhibition at 1000 µg/disc [16] | zone of inhibition at 500 µg/disc [17] | zone of inhibition at 1000 µg/disc [18] | diameter of the inhibition zone (DIZ) [19] | zone of inhibition at 1000 µg/disc [20] | zone of inhibition at 500 µg/disc [23] | zone of inhibition at 1000 µg/disc [24] | further results
1 | CC1(C)CC(=O)C2=C(C1)Nc1c(ccc3ccccc13)C2c1ccc(Cl)cc1 (centres undefined) | 9 mm | 8 mm | 10 mm | 7 mm | 7 mm | 11 mm | 9 mm | 10 mm | 7 mm | 9 mm | 9 mm | 10 mm | 7 mm | 8 mm | 9 mm | 13 mm | inactive | 17 mm | 8 mm | 9 mm | zone of inhibition at 500 µg/disc ([4]; NCIM 2155, 24 h, read-out: DIZ): 10 mm; zone of inhibition at 1000 µg/disc ([5]; NCIM 2155, 24 h, read-out: DIZ): 13 mm; diameter of the inhibition zone (DIZ) [21]: inactive; diameter of the inhibition zone (DIZ) [22]: inactive; zone of inhibition at 500 µg/disc [25]: 7 mm; MIC [26]: 125 µg/mL (≈ 322 µM); MIC [27]: 15.6 µg/mL (≈ 40.2 µM); MIC [28]: 3.9 µg/mL (≈ 10.1 µM); MIC [29]: 62.5 µg/mL (≈ 161 µM); zone of inhibition at 1000 µg/disc [30]: 9 mm; MIC [31]: 62.5 µg/mL (≈ 161 µM); MIC [32]: 62.5 µg/mL (≈ 161 µM)
2 | O=C1CCCC2=C1C(c1ccc(O)cc1)c1ccc3ccccc3c1N2 (centres undefined) | 9 mm | 9 mm | 11 mm | 7 mm | 7 mm | 9 mm | 7 mm | 9 mm | 8 mm | 10 mm | 7 mm | 9 mm | 7 mm | 8 mm | 12 mm | 14 mm | inactive | 13 mm | 7 mm | 9 mm | diameter of the inhibition zone (DIZ) [4]: inactive; diameter of the inhibition zone (DIZ) [5]: inactive; zone of inhibition at 500 µg/disc ([21]; NCIM 707, 72 h, read-out: DIZ): 9 mm; zone of inhibition at 1000 µg/disc ([22]; NCIM 3252, 72 h, read-out: DIZ): 11 mm; zone of inhibition at 500 µg/disc [25]: 7 mm; MIC [26]: 125 µg/mL (≈ 366 µM); MIC [27]: 7.8 µg/mL (≈ 22.8 µM); MIC [28]: 15.6 µg/mL (≈ 45.7 µM); MIC [29]: 31.2 µg/mL (≈ 91.4 µM); zone of inhibition at 1000 µg/disc [30]: 11 mm; MIC [31]: 125 µg/mL (≈ 366 µM); MIC [32]: 125 µg/mL (≈ 366 µM)
